# In ChEMBL document CHEMBL1124865, “Synthesis and biological evaluation of a series of parenteral 3'-quaternary ammonium cephalosporins” (J Med Chem, 1990):
# Columns and labels:
# [1] = test system: Enterobacter cloacae; experiment: Antibacterial activity against Enterobacter cloacae 265A; assay type: functional
# [2] = test system: Escherichia coli; experiment: Antibacterial activity against Escherichia coli EC14; assay type: functional
# [3] = test system: Enterobacter cloacae; experiment: Antibacterial activity against Enterobacter cloacae EB5; assay type: functional
# [4] = test system: Escherichia coli; experiment: Antibacterial activity against Escherichia coli TEM; assay type: functional
# [5] = test system: Klebsiella pneumoniae; experiment: microbe, parasite or virus in culture; assay type: functional; details: Klebsiella pneumoniae; read-out: MIC
# [6] = test system: Klebsiella pneumoniae; experiment: Antibacterial activity against Klebsiella pneumoniae X26; assay type: functional
# [7] = test system: Pseudomonas aeruginosa; experiment: Antibacterial activity against Pseudomonas aeruginosa X528; assay type: functional
# [8] = test system: Pseudomonas aeruginosa; experiment: Antibacterial activity against Pseudomonas aeruginosa PS18; assay type: functional
# [9] = test system: Staphylococcus aureus; experiment: Antibacterial activity against penicillin G resistance Staphylococcus aureus; assay type: functional
# [10] = test system: Staphylococcus aureus; experiment: Antibacterial activity against penicillin G susceptible Staphylococcus aureus; assay type: functional
# [11] = test system: Streptococcus pneumoniae; experiment: Antibacterial activity against Streptococcus pneumoniae; assay type: functional
# [12] = test system: Serratia marcescens; experiment: Antibacterial activity against Serratia marcescens SE3; assay type: functional
# [13] = test system: Enterococcus faecium; experiment: Antibacterial activity against Enterococcus faecium; assay type: functional; details: Enterococcus faecium; read-out: MIC
# [14] = test system: Streptococcus pyogenes; experiment: Antibacterial activity against Streptococcus pyogenes
# [15] = Terminal half life in dogs at the dose of 15 mg/kg.; assay type: ADME, organism-based, Canis lupus familiaris; set-up: dose 15 mg/kg; details: dog, in vivo
# Procedure, shortened: (§1)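 Overnight-fasted female mongrel dogs with a Foley bladder catheter; bolus into the cephalic vein. Plasma and urine collected before dosing and over 24 h after. Antibacterial activity measured by microbiological assay.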
# [16] = Terminal half life in dogs at the dose of 30 mg/kg.; assay type: ADME, organism-based, Canis lupus familiaris; set-up: dose 30 mg/kg; details: dog, in vivo; procedure, shortened: as §1
# [17] = test system: Canis familiaris; experiment: Percent of dose in dogs urine at the dose of 15 mg/kg.; assay type: functional, Canis lupus familiaris; procedure, shortened: as §1
# [18] = test system: Canis familiaris; experiment: Percent of dose in dogs urine at the dose of 30 mg/kg.; assay type: functional, Canis lupus familiaris; procedure, shortened: as §1
# [19] = test system: Escherichia coli; experiment: In vitro relative hydrolysis rate against Escherichia coli IIIa; assay type: functional
# Procedure, shortened: (§2)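 Spectrophotometric hydrolysis at 265 nm, substrate exposed to partially purified cell-free β-lactamase preparations; rate expressed as percentage of the cephaloridine rate.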
# [20] = test system: Enterobacter cloacae; experiment: In vitro relative hydrolysis rate against Enterobacter Ia; assay type: functional; procedure, shortened: as §2
# [21] = organism: Cavia porcellus; experiment: In vitro relative anticholinergic potential in isolated guinea pig trachea; assay type: functional
# Procedure, shortened: (§3)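 Guinea pig trachea in Krebs' solution at 37.5 °C, 95% O2/5% CO2, pH 7.4, 2 g resting tension. Cumulative carbachol log dose-response curve (3-fold steps) run before and 30 min after adding antagonist at 1 mM. […] Tukey test on log2 dose ratios.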
# [22] = organism: Cavia porcellus; experiment: In vitro relative anticholinergic activity in isolated guinea pig trachea; assay type: functional; details: read-out: pA2 (converted); procedure, shortened: as §3
# [23] = test system: Klebsiella pneumoniae; experiment: In vitro relative hydrolysis rate against Klebsiella IV; assay type: functional; procedure, shortened: as §2
# [24] = test system: Pseudomonas aeruginosa; experiment: (§4) In vivo efficacy against Pseudomonas aeruginosa infected mice treated at 1 hr and 5 hr post infection; assay type: functional; details: Pseudomonas aeruginosa; read-out: ED50
# [25] = test system: Staphylococcus aureus; experiment: (§5) In vivo efficacy against Staphylococcus aureus infected mice treated at 1 hr and 5 hr post infection; assay type: functional; details: Staphylococcus aureus; read-out: ED50
# [26] = test system: Escherichia coli; experiment: (§6) In vivo efficacy against Escherichia coli infected mice treated at 1 hr and 5 hr post infection; assay type: functional; details: Escherichia coli; read-out: ED50
# [27] = test system: Escherichia coli; experiment: In vivo efficacy against Escherichia coli infections in mice; assay type: functional; details: Escherichia coli; read-out: MIC
# [28] = test system: Pseudomonas aeruginosa; experiment: In vivo efficacy against Pseudomonas aeruginosa infections in mice; assay type: functional; details: Pseudomonas aeruginosa; read-out: MIC
# [29] = test system: Staphylococcus aureus; experiment: In vivo efficacy against Staphylococcus aureus infections in mice; assay type: functional; details: Staphylococcus aureus; read-out: MIC
# [30] = test system: Pseudomonas aeruginosa; experiment: In vitro relative hydrolysis rate against Pseudomonas Id; assay type: functional; procedure, shortened: as §2
# [31] = test system: Staphylococcus aureus; experiment: In vitro relative hydrolysis rate against Staphylococcus aureus; assay type: functional; procedure, shortened: as §2
# [32] = test system: Streptococcus pyogenes; experiment: Antibacterial activity against Streptococcus pyogenes; assay type: functional
# [33] = In vitro dose required for anticholinergic activity in isolated guinea pig trachea; assay type: functional
# [34] = test system: Mus musculus; experiment: as §6; assay type: functional
# Procedure, shortened: (§7)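 Mice given lethal experimental infections, with treatment at 1 and 5 h postinfection; ED50 expressed as mg/kg × 2.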
# [35] = test system: Mus musculus; experiment: as §4; assay type: functional; procedure, shortened: as §7
# [36] = test system: Mus musculus; experiment: as §5; assay type: functional; procedure, shortened: as §7
# [37] = Terminal half life in Rhesus […] the dose of 30 mg/kg.; assay type: ADME, organism-based, Macaca mulatta; set-up: dose 30 mg/kg; details: rhesus monkey
# Procedure, shortened: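 Male rhesus monkeys, 4 per compound, given a single intravenous dose of 30 mg/kg. […] Plasma and urine antibiotic levels measured by microbiological assay. Terminal half-life reported in min.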
# [38] = test system: Monkey; experiment: Percent of dose in Rhesus monkeys urine at the dose of 30 mg/kg.; assay type: functional, Cercopithecidae
# Procedure, shortened: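 Male rhesus monkeys dosed intravenously at 30 mg/kg. Plasma sampled from 0.08–0.1 h up to 6–8 h; urine collected over 0–6/8 and 6/8–24 h. Samples measured by microbiological assay.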
# [39] = Enterobacter cloacae, read-out: MIC
# [40] = Escherichia coli, read-out: MIC
# [41] = Klebsiella pneumoniae, read-out: MIC
# [42] = Pseudomonas aeruginosa, read-out: MIC
# [43] = Staphylococcus aureus, read-out: MIC
# [44] = Streptococcus pneumoniae, read-out: MIC
# [45] = Serratia marcescens, read-out: MIC
smiles,measurement,setting,value
CO/N=C(\C(=O)N[C@@H]1C(=O)N2C(C(=O)[O-])=C(C[n+]3cccc4ncccc43)CS[C@H]12)c1csc(N)n1,MIC,[1]; [39],8 mg/L
same,MIC,[2]; [40],0.06 mg/L
same,MIC,[3]; [39],0.25 mg/L
same,MIC,[4]; [40],0.125 mg/L
same,MIC,[5],4 mg/L
same,MIC,[6]; [41],0.06 mg/L
same,MIC,[7]; [42],4 mg/L
same,MIC,[8]; [42],8 mg/L
same,MIC,[9]; [43],4 mg/L
same,MIC,[10]; [43],2 mg/L
same,MIC,[11]; [44],0.06 mg/L
same,MIC,[12]; [45],0.5 mg/L
same,MIC,[13],> 128 mg/L
same,MIC,[14],0.03 mg/L
CO/N=C(\C(=O)N[C@@H]1C(=O)N2C(C(=O)[O-])=C(C[n+]3ccc4sccc4c3)CS[C@H]12)c1csc(N)n1,half-life,[15],1.75 h
same,half-life,[16],1.5 h
same,Dose,[17],55%
same,Dose,[18],58%
same,Hydrolysis rate,[19],0.3
same,Hydrolysis rate,[20],0.6
same,MIC,[1]; [39],4 mg/L
same,MIC,[2]; [40],0.015 mg/L
same,MIC,[3]; [39],0.06 mg/L
same,MIC,[4]; [40],0.03 mg/L
same,RAP,[21],100
same,Kb,[22],43.7 µM
same,MIC,[5],2 mg/L
same,MIC,[6]; [41],0.015 mg/L
same,Hydrolysis rate,[23],3.4
same,ED50,[24],6.3 mg/kg
same,ED50,[25],0.4 mg/kg
same,ED50,[26],0.02 mg/kg
same,MIC,[27],< 0.008 mg/L
same,MIC,[28],2 mg/L
same,MIC,[29],1 mg/L
same,Hydrolysis rate,[30],0.3
same,MIC,[7]; [42],2 mg/L
same,MIC,[8]; [42],4 mg/L
same,MIC,[9]; [43],2 mg/L
same,MIC,[10]; [43],1 mg/L
same,MIC,[11]; [44],0.015 mg/L
same,MIC,[12]; [45],0.125 mg/L
same,Hydrolysis rate,[31],7.8
same,MIC,"[32]; Streptococcus pyogenes, read-out: MIC",< 0.008 mg/L
same,MIC,[13],> 128 mg/L
same,Dose ratio,[33],23.67
CO/N=C(\C(=O)N[C@@H]1C(=O)N2C(C(=O)[O-])=C(C[n+]3cccc(CC(=O)O)c3)CS[C@H]12)c1csc(N)n1 (stereo in doubt; 6),MIC,[1],>128 mg/L
same,MIC,[2],0.015 mg/L
same,MIC,[3],0.5 mg/L
same,MIC,[4],0.03 mg/L
same,MIC,[6],0.015 mg/L
same,ED50,[34],0.13 mg/kg
same,ED50,[35],> 50 mg/kg
same,ED50,[36],7.8 mg/kg
same,MIC,[7],8 mg/L
same,MIC,[8],32 mg/L
same,MIC,[9],4 mg/L
same,MIC,[10],4 mg/L
same,MIC,[11],0.015 mg/L
same,MIC,[12],0.25 mg/L
same,MIC,[32],0.015 mg/L
CC(C)(O/N=C(\C(=O)N[C@@H]1C(=O)N2C(C(=O)[O-])=C(C[n+]3ccccc3)CS[C@H]12)c1csc(N)n1)C(=O)O [CEFTAZIDIME],half-life,[37],0.933 h
same,MIC,[1]; [39],64 mg/L
same,RAP,[21],1
same,MIC,[5],1 mg/L
same,Dose,[38],64%
same,MIC,[7]; [42],2 mg/L
same,MIC,[8]; [42],4 mg/L
same,MIC,[12]; [45],0.5 mg/L
same,MIC,[13],> 128 mg/L
